From ChEMBL document CHEMBL1139618, “The synthesis of substituted bipiperidine amide compounds as CCR3 ligands: antagonists versus agonists” (Bioorg Med Chem Lett, 2005)
Values joined by “and” are separate entries in the source; they are usually repeats but may differ in a detail not shown here. Identical values can stand only once.

Legend:
[1] = target: T1, C-C chemokine receptor type 3 (Homo sapiens, UniProt P51677); assay: (§1) In vitro binding activity against C-C chemokine receptor type 3 using [35S]GTP-gamma-S, as radioligand; type: functional
T1 sequence (P51677 whole entry): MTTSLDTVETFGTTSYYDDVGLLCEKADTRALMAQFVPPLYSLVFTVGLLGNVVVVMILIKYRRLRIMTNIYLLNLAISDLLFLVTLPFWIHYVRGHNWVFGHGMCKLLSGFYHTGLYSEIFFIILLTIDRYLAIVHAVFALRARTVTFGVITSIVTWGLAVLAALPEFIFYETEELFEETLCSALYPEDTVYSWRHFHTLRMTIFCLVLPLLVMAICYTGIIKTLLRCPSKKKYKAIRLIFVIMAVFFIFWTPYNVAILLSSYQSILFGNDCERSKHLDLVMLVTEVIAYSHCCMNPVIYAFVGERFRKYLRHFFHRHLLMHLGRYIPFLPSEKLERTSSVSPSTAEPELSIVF

[2] = target: T2, C-C chemokine receptor type 3 (Homo sapiens) (UniProt P51677); assay: In vitro percent increase over basal binding of [35S]-GTP-gamma S against C-C chemokine receptor type 3 at 10 uM; type: functional
T2 sequence (whole entry): T1 sequence (P51677 whole entry)
Procedure, shortened: (§2)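 [³⁵S]GTPγS binding to CCR3 receptor-membrane preparations in excess GDP, testing for agonism. E_max % is the percent rise over basal [³⁵S]GTPγS binding at 10 μM compound, expressed as a percent of the maximal response to 100 nM eotaxin.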

[3] = target: T2, C-C chemokine receptor type 3 (Homo sapiens); assay: In vitro percent inhibition against C-C chemokine receptor type 3 using [35S]GTP-gamma-S, as radioligand; at 1 uM; type: functional
[4] = Inhibitory concentration against CREM 3 cell line using calcium flux assay at 37 C at 7.4 pH with compound dissolved in DMSO; type: functional, cell-based; conditions: CREM3
Procedure, shortened: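 CREM3 cells (rat Y3 line transfected with human CCR3) were used at 37 °C. Compounds were dissolved in DMSO and diluted in pH 7.4 HBSS containing HEPES, BSA and probenecid.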

[5] = In vivo Area under curve in rat at 3 mg/kg after IV administration; type: ADME, organism-based; parameters: dose 3 mg/kg, route intravenous
[6] = target: T2, C-C chemokine receptor type 3 (Homo sapiens); assay: In vitro percent inhibition against C-C chemokine receptor type 3 using [35S]GTP-gamma-S, as radioligand at 1 uM; type: functional
[7] = target: T2, C-C chemokine receptor type 3 (Homo sapiens); assay: In vitro binding activity against C-C chemokine receptor type 3 using [35S]GTP-gamma-S, as radioligand at 1 uM; type: functional
[8] = target: T2, C-C chemokine receptor type 3 (Homo sapiens); assay: In vitro percent increase over basal binding of [35S]-GTP-gamma S against C-C chemokine receptor type 3; type: functional; procedure, shortened: as §2
[9] = target: T2, C-C chemokine receptor type 3 (Homo sapiens); assay: as §1; type: functional; conditions: concentration not given here

| SMILES | Ki [1] | other results |
| --- | --- | --- |
| O=C(NCC1CCCN(C2CCN(Cc3ccc(Cl)c(Cl)c3)CC2)C1)c1nccc2ccccc12 (stereo not drawn) | 34 nM | – |
| O=C(NCC1CCCN(C2CCN(C(=O)Cc3ccc(Cl)c(Cl)c3)CC2)C1)c1ccc2ncccc2c1 (stereo not drawn) | 767 nM | – |
| O=C(NCC1CCCN(C2CCN(Cc3cc(Cl)cc(Cl)c3)CC2)C1)c1ccc2ncccc2c1 (stereo not drawn) | 398 nM | Emax [2]: 45% |
| O=C(NCC1CCCN(C2CCN(C(=O)c3ccc(Cl)c(Cl)c3)CC2)C1)c1ccc2ncccc2c1 (stereo not drawn) | – | inhibition [3]: 20% |
| O=C(NCC1CCCN(C2CCN(Cc3cc(Cl)ccc3Cl)CC2)C1)c1ccc2ncccc2c1 (stereo not drawn) | 391 nM | Emax [2]: 45% |
| O=C(NCC1CCCN(C2CCN(Cc3ccc(Cl)c(Cl)c3)CC2)C1)C1CCCCC1 (stereo not drawn) | 107 nM | – |
| O=C(NCC1CCCN(C2CCN(Cc3ccc(Cl)c(Cl)c3)CC2)C1)c1ccc2ncccc2c1 (stereo not drawn) | 23 nM | Emax [2]: -7%; IC50 [4]: 215 nM; AUC [5]: 264 ng·h/mL |
| O=C(NCC1CCCN(C2CCN(Cc3ccc(Cl)c(Cl)c3)CC2)C1)c1ccc2nc[nH]c2c1 (stereo not drawn) | 47 nM | – |
| O=C(Nc1ccc(Cl)c(Cl)c1)NN1CCC(N2CCCC(CNC(=O)c3ccc4ncccc4c3)C2)CC1 (stereo not drawn) | – | inhibition [6]: 6% |
| O=C(NCC1CCCN(C2CCN(Cc3ccccc3Cl)CC2)C1)c1ccc2ncccc2c1 (stereo not drawn) | – | inhibition [7]: 36% |
| CC(=O)NCC1CCCN(C2CCN(Cc3ccc(Cl)c(Cl)c3)CC2)C1 (stereo not drawn) | 533 nM | – |
| CC1(N2CCCC(CNC(=O)c3ccc4ncccc4c3)C2)CCN(Cc2ccc(Cl)c(Cl)c2)CC1 (stereo not drawn) | 50 nM | Emax [8]: 8% |
| O=C(NCC1CCCN(C2CCN(Cc3ccc(Cl)c(Cl)c3)CC2)C1)c1ccccc1Cl (stereo not drawn) | – | inhibition [9]: 27% |
| O=C(NCC1CCCN(C2CCN(Cc3ccc(Cl)cc3)CC2)C1)c1ccc2ncccc2c1 (stereo not drawn) | 95 nM | Emax [2]: -8% |
| O=C(NCC1CCCN(C2CCN(CC3CCCCC3)CC2)C1)c1ccc2ncccc2c1 (stereo not drawn) | – | inhibition [6]: 17% |
| O=C(NCC1CCCN(C2CCN(CCc3ccc(Cl)c(Cl)c3)CC2)C1)c1ccc2ncccc2c1 (stereo not drawn) | 180 nM | Emax [2]: 2% |
| CC1CN(Cc2ccc(Cl)c(Cl)c2)CCC1N1CCCC(CNC(=O)c2ccc3ncccc3c2)C1 (stereo not drawn) | 7.3 nM | Emax [8]: 96% |
| O=C(NCC1CCCN(C2CCN(Cc3ccc(Cl)c(Cl)c3)CC2)C1)c1ccc2[nH]ccc2c1 (stereo not drawn) | 29 nM | – |
| CC(c1ccc(Cl)c(Cl)c1)N1CCC(N2CCCC(CNC(=O)c3ccc4ncccc4c3)C2)CC1 (stereo not drawn) | 74 nM | Emax [2]: -12% |

Continued, in another order:

| Ki [1] | SMILES | other results |
| --- | --- | --- |
| 48 nM | O=C(NCC1CCCN(C2CCN(Cc3ccc(Cl)c(Cl)c3)CC2)C1)c1ccc2ccccc2c1 (stereo not drawn) | – |
| 36 nM | O=C(NCC1CCCN(C2CCN(Cc3ccc(Cl)c(Cl)c3)CC2)C1)c1cccc2[nH]ccc12 (stereo not drawn) | – |
| 92 nM | COc1ccccc1C(=O)NCC1CCCN(C2CCN(Cc3ccc(Cl)c(Cl)c3)CC2)C1 (stereo not drawn) | – |
| 80 nM | O=C(NCC1CCCN(C2CCN(Cc3ccc(Cl)c(Cl)c3)CC2)C1)c1ccnc2ccccc12 (stereo not drawn) | – |
| 60 nM | Cc1ccccc1C(=O)NCC1CCCN(C2CCN(Cc3ccc(Cl)c(Cl)c3)CC2)C1 (stereo not drawn) | – |
| 30 nM and 36 nM | O=C(NCC1CCCN(C2CCN(Cc3ccc(Cl)c(Cl)c3)CC2)C1)c1cccc2cccnc12 (stereo not drawn) | – |
| 86 nM | Cc1ccccc1CC(=O)NCC1CCCN(C2CCN(Cc3ccc(Cl)c(Cl)c3)CC2)C1 (stereo not drawn) | – |
| 58 nM | O=C(NCC1CCCN(C2CCN(Cc3ccc(Cl)c(Cl)c3)CC2)C1)c1cccc2ccccc12 (stereo not drawn) | – |
| 99 nM | O=C(NCC1CCCN(C2CCN(Cc3ccc(Cl)c(Cl)c3)CC2)C1)c1cnnc2ccccc12 (stereo not drawn) | – |
